Measurements taken from paper PMC5598103 (Toxicology Reports, 2014).

Columns and labels:
[1] = molecular target: T1, tissue non-specific alkaline phosphatase (TNAP) (Homo sapiens, UniProt P05186); assay: Alkaline phosphatase inhibition, spectrophotometric p-NPP assay; type: biochemical; conditions: for Ki: read-out: Ki ± SEM TNAP, pH 9.5, p-NPP substrate, SEM of 3 experiments
T1 sequence (P05186 18-524): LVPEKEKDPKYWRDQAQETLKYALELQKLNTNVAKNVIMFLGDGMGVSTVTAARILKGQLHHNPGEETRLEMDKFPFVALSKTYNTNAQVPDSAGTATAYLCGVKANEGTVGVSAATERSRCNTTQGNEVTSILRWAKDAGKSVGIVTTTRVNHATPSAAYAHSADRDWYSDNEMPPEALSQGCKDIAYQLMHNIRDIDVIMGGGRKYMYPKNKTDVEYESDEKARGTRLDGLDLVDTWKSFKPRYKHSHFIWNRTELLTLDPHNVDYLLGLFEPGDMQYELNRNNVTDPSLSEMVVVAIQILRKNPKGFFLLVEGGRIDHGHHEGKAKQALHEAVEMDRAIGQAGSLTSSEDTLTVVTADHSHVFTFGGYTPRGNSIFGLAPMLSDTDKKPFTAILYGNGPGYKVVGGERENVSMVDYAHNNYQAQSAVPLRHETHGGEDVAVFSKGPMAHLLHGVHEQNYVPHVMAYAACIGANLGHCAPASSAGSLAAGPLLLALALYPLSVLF
In short: (§1)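 Commercial enzyme (calf-intestinal CIAP; TNAP) diluted in pH 9.5 buffer of 50 mM Tris–HCl, 5 mM MgCl2, 0.1 mM ZnCl2 and 50% glycerol. Test compound was preincubated with enzyme in glycerol-free buffer at 37 °C for 10 min. 0.5 mM p-NPP solution was added, incubated 30 min, and p-nitrophenolate read at 405 nm. Screen at 0.1 mM used levamisole (TNAP) or L-phenylalanine (CIAP) as standards. Ki came from 3-fold serial dilutions, run in triplicate.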

HeLa cells = assay: Cytotoxicity by sulforhodamine B; type: cell-based, human; conditions: for Percent inhibition ± SEM at 0.1 μM on Hela cells / Percent inhibition ± SEM at 1 μM on Hela cells / Percent inhibition ± SEM at 10 μM on Hela cells: up to 48 h
In short: (§2)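 HeLa or vero cells were grown in RPMI-1640 with 2 mM L-glutamine, penicillin/streptomycin and 10% FBS at 37 °C, 5% CO2. Cells were seeded at 10^4 per well for 24 h, then exposed to 10, 1 or 0.1 μM test compound for up to 48 h, with vincristine and medium controls. Cells were fixed with cold TCA for 1 h and stained 30 min with 0.4% SRB in 1% acetic acid. Dye was solubilised in 10 mM Tris base and read at 490 nm minus 630 nm. Three experiments were run, each in triplicate.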

vero cells = assay: Cytotoxicity by sulforhodamine B; type: cell-based; conditions: for Percent inhibition ± SEM at 10 μM on vero cells: up to 48 h
In short: as §2

[2] = molecular target: calf intestine alkaline phosphatase (CIAP); assay: Alkaline phosphatase inhibition, spectrophotometric p-NPP assay; type: biochemical; conditions: read-out: Ki ± SEM CIAP; pH 9.5, p-NPP substrate, SEM of 3 experiments
In short: as §1

Row | Molecule | inhibition at 100 µM ([1]; read-out: Percent inhibition of TNAP) | inhibition at 10 µM (HeLa cells; Homo sapiens, HeLa, 48 h, read-out: Percent inhibition ± SEM at 10 μM on Hela cells) | inhibition at 10 µM (vero cells; Chlorocebus sabaeus, Vero, 48 h, read-out: Percent inhibition ± SEM at 10 μM on vero cells) | Ki [2] | Ki [1] | Percent inhibition ± SEM at 0.1 μM on Hela cells (HeLa cells) | Percent inhibition ± SEM at 1 μM on Hela cells (HeLa cells) | Percent inhibition ± SEM at 10 μM on Hela cells (HeLa cells) | Percent inhibition ± SEM at 10 μM on vero cells (vero cells)
1 | c1ccc([C@H]2CN3CCSC3=N2)cc1 [Levamisole, reference compound] | 71% | – | – | – | – | – | – | – | –
2 | CC[C@]1(O)C[C@H]2CN(CCc3c([nH]c4ccccc34)[C@@](C(=O)OC)(c3cc4c(cc3OC)N(C=O)[C@H]3[C@@](O)(C(=O)OC)[C@H](OC(C)=O)[C@]5(CC)C=CCN6CC[C@]43[C@@H]65)C2)C1 [VCN, vincristine, reference compound] | – | 72 ± 7% | 10 ± 4% | – | – | – | – | – | –
3 | (NH4)14[NaP5W30O110]·31H2O | – | – | – | 921 ± 6 nM | 1110 ± 36 nM | 54 ± 6% | 62 ± 13% | 74 ± 10% | 15 ± 6%
4 | Na6[TeW6O24]·22H2O | – | – | – | 520 ± 13 nM | 45.4 ± 11.3 nM | 53 ± 12% | 62 ± 10% | 69 ± 10% | 16 ± 8%
5 | Na6[V10O28]·18H2O | – | – | – | 79.1 ± 2.3 nM | 169 ± 21 nM | 49 ± 11% | 57 ± 13% | 66 ± 15% | 16 ± 3%
